As a reminder, the CC50 is the concentration giving 50% cytotoxicity. A low value points to greater toxicity to the cells. As usually defined, the IC50 is the point on the concentration scale where inhibition reaches its midpoint. Read a high IC50 as a need for much substance. One may read the half-life as the time in which the quantity being followed falls by half. A high value points to slow loss. For orientation: bioavailability means dose-corrected exposure relative to a reference, in per cent.

This is an account of results in ChEMBL document CHEMBL1138950, “Benzimidazole derivatives bearing substituted biphenyls as hepatitis C virus NS5B RNA-dependent RNA polymerase inhibitors: structure-activity relationship studies and identification of a potent and highly selective inhibitor JTK-109” (J Med Chem, 2006).

A short description of data set [1]: Plasma concentration in rat at 30 mg/kg, po after 2 hrs. The data set is classed as ADME, organism-based. Details: dose 30 mg/kg, route oral; call rule not given here. The essentials: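 Rats dosed orally at 30 mg/kg; plasma sampled at 1 and 2 h; n = 2 or 3.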
Data set [2] deals with Cytochrome P450 2C9 (Homo sapiens, UniProt P11712). The experiment in a line: Induction of CYP450 2C9. It is filed as ADME.
Sequence of Cytochrome P450 2C9 (P11712 whole entry): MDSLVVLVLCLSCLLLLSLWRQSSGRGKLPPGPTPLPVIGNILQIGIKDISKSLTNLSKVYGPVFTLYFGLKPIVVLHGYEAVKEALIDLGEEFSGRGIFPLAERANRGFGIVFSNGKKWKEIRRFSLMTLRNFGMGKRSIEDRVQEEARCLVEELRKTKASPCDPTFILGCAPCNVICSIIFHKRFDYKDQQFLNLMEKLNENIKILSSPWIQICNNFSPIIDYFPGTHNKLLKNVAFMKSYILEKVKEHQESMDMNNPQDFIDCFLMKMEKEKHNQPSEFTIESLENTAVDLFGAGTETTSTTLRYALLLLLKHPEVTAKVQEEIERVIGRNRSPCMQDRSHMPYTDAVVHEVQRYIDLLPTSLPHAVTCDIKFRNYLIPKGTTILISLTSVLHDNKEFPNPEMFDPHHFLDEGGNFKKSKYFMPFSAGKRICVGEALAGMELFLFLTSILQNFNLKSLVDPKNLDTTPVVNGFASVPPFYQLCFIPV
Data set [3] concerns Huh-5-2. The experiment in a line: Viability of Huh5-2 cells by MTT assay. It is filed as functional. Particulars: Homo sapiens.
Data set [4] addresses T1, RNA-directed RNA polymerase (Hepacivirus hominis, UniProt O39930). Kind of data set: Inhibition of HCV 2b NS5B RNA dependent RNA polymerase. Details: species or system Hepatitis C virus subtype 2b. An outline of the steps: (§1)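 IC50 from the mean of four independent experiments; standard deviations within 30% of the mean.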
For data set [5], the target named is T2, DNA polymerase alpha catalytic subunit (Homo sapiens, UniProt P09884).
T2 sequence (P09884 whole entry): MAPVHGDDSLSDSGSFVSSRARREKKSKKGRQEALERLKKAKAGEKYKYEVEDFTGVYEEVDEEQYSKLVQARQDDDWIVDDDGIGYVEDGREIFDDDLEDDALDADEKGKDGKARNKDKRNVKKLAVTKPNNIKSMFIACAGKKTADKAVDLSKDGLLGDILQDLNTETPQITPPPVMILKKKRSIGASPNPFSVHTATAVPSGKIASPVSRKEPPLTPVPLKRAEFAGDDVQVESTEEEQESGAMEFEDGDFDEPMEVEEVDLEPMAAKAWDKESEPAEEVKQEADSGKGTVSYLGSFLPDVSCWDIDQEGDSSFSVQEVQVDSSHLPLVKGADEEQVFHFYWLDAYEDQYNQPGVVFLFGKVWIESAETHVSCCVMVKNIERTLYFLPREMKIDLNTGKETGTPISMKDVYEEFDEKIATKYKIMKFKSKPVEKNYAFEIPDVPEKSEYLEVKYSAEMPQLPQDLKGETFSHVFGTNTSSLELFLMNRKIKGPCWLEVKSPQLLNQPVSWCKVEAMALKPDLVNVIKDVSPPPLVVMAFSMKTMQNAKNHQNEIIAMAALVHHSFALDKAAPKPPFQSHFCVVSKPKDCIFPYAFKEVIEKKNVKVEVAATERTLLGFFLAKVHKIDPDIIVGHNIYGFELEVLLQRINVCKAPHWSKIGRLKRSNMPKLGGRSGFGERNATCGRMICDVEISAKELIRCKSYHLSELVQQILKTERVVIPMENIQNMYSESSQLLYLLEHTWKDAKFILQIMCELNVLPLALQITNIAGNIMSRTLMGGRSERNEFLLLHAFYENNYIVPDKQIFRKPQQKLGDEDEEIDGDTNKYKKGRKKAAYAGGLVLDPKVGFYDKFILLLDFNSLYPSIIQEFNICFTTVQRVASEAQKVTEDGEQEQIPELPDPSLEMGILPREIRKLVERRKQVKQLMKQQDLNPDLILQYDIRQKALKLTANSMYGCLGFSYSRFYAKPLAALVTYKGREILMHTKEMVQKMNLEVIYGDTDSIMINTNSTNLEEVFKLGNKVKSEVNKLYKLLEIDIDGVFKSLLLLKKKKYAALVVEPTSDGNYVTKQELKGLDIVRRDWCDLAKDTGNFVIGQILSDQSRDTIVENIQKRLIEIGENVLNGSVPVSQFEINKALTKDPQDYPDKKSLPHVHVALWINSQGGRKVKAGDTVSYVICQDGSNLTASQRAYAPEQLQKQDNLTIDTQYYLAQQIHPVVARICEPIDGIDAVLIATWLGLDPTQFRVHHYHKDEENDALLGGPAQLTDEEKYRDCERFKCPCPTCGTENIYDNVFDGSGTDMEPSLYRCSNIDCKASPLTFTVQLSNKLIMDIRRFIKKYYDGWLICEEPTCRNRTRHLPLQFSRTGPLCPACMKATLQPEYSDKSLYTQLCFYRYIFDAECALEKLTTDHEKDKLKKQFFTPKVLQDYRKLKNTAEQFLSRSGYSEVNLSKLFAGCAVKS
Kind of data set: Inhibition of DNA polymerase alpha.

Data set [6] concerns the target DNA polymerase beta (Homo sapiens, UniProt P06746). The experiment in a line: Inhibition of DNA polymerase beta.
Data set [7] concerns the target T3, Cytochrome P450 3A4 (Homo sapiens, UniProt P08684). The experiment in a line: Induction of CYP450 3A4. It is filed as ADME.
Data set [8] deals with Cytochrome P450 2D6 (Homo sapiens, UniProt P10635). The experiment in a line: Inhibition of CYP450 2D6. The data set is classed as ADME.
Sequence of Cytochrome P450 2D6 (P10635 whole entry): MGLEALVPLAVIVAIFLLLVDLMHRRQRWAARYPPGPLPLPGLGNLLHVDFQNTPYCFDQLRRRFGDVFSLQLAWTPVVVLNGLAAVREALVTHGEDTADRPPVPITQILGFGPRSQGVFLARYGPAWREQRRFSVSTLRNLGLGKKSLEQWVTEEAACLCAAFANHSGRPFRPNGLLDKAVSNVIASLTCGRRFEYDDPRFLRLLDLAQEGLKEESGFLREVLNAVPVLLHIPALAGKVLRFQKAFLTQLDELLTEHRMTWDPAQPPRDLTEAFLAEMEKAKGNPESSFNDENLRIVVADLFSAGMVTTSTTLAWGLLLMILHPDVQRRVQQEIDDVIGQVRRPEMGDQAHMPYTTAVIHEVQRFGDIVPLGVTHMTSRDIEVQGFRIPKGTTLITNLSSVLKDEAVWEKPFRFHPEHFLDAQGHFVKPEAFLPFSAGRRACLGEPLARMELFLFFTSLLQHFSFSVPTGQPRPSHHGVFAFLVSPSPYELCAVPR
Data set [9] concerns the target T1, RNA-directed RNA polymerase. Kind of data set: Inhibition of HCV 1a NS5B RNA dependent RNA polymerase. Also on record: species or system Hepatitis C virus subtype 1a. The essentials:
as §1

Data set [10] is described as follows: Half life in rat at 10 mg/kg. Details: dose 10 mg/kg. As to conditions: in vivo. It is filed as ADME, organism-based.
For data set [11], the target named is T1, RNA-directed RNA polymerase. Kind of data set: Inhibition of HCV 2a NS5B RNA dependent RNA polymerase. Also on record: species or system Hepatitis C virus subtype 2a. An outline of the steps: as §1
The nature of data set [12]: Inhibition of mammalian DNA dependent RNA polymerase.
The subject of data set [13] is Rattus norvegicus. Kind of data set: Toxicity in rat up to 300 mg/kg/day after 4 weeks. It is filed as organism-based. Particulars: in vivo, 672 h.
Data set [14] in a line: Therapeutic index, CC50 for viability of Huh5-2 cells/EC50 for inhibition of HCV subgenomic RNA replication. It is filed as cell-based, Huh-5-2. Particulars: human, read-out: Ratio CC50/EC50.
The target in data set [15] is Human immunodeficiency virus type 1 reverse transcriptase (Human immunodeficiency virus 1, UniProt Q72547). Kind of data set: Inhibition of HIV reverse transcriptase.
Data set [16] can be described thus: Oral bioavailability in rat at 10 mg/kg. The data set is classed as ADME, organism-based. As to conditions: in vivo.
The target in data set [17] is T3, Cytochrome P450 3A4. The experiment in a line: Inhibition of CYP450 3A4. The data set is classed as ADME.

T1 sequence (O39930 whole entry): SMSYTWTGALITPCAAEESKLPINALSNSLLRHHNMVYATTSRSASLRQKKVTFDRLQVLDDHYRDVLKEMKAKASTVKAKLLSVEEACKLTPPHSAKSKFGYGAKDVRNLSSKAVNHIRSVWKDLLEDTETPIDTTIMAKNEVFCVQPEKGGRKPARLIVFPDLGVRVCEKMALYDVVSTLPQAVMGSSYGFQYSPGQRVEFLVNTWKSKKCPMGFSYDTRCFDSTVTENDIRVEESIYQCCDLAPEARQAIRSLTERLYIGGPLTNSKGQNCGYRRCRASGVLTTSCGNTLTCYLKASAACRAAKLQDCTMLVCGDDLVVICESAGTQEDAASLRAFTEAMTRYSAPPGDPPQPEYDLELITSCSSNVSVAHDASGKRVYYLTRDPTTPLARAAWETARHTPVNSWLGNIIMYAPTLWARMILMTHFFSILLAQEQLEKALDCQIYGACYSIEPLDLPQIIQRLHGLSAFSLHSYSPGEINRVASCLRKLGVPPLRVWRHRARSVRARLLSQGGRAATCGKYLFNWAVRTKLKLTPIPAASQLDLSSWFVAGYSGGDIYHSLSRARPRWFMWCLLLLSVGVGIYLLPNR
T3 sequence (P08684 whole entry): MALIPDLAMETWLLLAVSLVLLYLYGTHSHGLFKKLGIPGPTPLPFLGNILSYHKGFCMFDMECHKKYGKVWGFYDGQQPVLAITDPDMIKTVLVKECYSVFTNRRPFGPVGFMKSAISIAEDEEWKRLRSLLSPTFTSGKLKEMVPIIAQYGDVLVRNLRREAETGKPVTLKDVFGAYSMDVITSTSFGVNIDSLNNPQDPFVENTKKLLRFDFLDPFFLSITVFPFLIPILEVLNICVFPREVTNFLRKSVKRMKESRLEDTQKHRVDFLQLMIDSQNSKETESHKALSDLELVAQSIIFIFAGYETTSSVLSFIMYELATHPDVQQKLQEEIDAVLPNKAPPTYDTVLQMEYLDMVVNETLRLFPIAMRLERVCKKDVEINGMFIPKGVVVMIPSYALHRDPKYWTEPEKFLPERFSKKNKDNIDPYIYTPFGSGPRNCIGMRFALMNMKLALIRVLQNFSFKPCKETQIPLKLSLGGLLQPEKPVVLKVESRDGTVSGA

The compound `O=C(O)c1ccc2c(c1)nc(-c1ccc(OCc3cc(N4CCCC4=O)ccc3-c3ccc(Cl)cc3)cc1F)n2C1CCCCC1` yielded a concentration at 2 h in data set [1] of 4.5 µM. Further, the Activity result in data set [2] is “Not Active”; in data set [7], “Not Active”; in data set [13], “Non-toxic”. This compound displayed a CC50 in data set [3] of 25 µM. For the same compound, the IC50 was 2 µM in data set [4]; above 10 µM in data set [5]; above 10 µM in data set [6]; 0.062 µM in data set [9]; 6.4 µM in data set [11]; above 10 µM in data set [12]. The compound also displayed an IC50 in data set [15] above 10 µM. Further, the Inhibition entry in data set [8] and in data set [17] was “Not Active” throughout. In [10], this compound gave a half-life of 2.1 h. Moreover, the selectivity ratio in [14] came to 78. Also, the bioavailability in [16] was found to be 36%.
